Screening data as filed in PubChem.
The list is not random: actives were taken first. Their share in the collection is about 2.9%.
Cneo AK release – Cryptococcus neoformans lysis via adenylate kinase release. C. neoformans lysis, adenylate kinase release luminescence, 4 h; normalised: neutral wells 0, clomiphene wells 100. lysis activity, % at 15 µM. hit rate 0.2% among 360,000. AID 651654;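 active = mean lysis activity across replicates of at least 80%, whatever share of replicates individually reach that level; inactive = mean lysis activity below 80%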
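read-out = cell lysis signal | test system = log-phase Cryptococcus neoformans yeast cells | input = cells at 5 × 10^6 per mL | medium = fresh YPD growth medium | signal = luminescent adenylate kinase detection reagent | timing = 4 h at 37 °C static, read 1 h later | dosing = single dose | controls = Clomiphene as positive lysis control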
PglD inh – PglD (C. jejuni) enzyme inhibition | hit rate 0.098% among 360,000 | AID 602405 | purified PglD enzyme, DTNB colorimetric CoA detection | inhibition, % at 12.5 µM; in the data active = inhibition above about 16%, passing the limit was not always enough
Vif inh – HIV Vif inhibition | inhibition, % at 7.49 µM | HEK293T cells, Vif self-association by quenched fluorescence, imaging, 24 h | hit rate 0.35% among 340,000; in the data active = inhibition above about 50%, passing the limit was not always enough
PGC1a acetyl inh – modulators of PGC1a acetylation; U2OS PGC1a acetylation, AlphaScreen anti-acetyl-lysine; with virally co-expressed GCN5 acetyltransferase; inhibition, % at 15.6 µM; hit rate 0.17% among 350,000;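 active = every replicate shows inhibition of at least 40%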;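 note: 0% = neutral control wells and 100% = positive control wells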
rRNA inh HTS – selective bacterial rRNA inhibition in E. coli; GFP signal change (wild-type ribosome), % (no concentration beside the values); E. coli WT GFP vs humanized-ribosome RFP mutants, fluorescence, 24 h; active compounds read low; DMSO median 0, no signal -100; AID 720706; hit rate 1.6% among 350,000;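 active = significant combined selectivity score with lowered wild-type GFP, culture density cut under 30%, mutant RFP and density less affected; inactive = any of these conditions unmet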
FGF22 binding – binders of recombinant human FGF22 by thermal shift; Q9HCT0; SYPRO orange fluorescence; percent of sucrose octasulfate shift, DMSO zero; activity (Tm shift, normalised), % at 9.99 µM; hit rate 1.5% among 340,000; AID 651658;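 active = mean Tm shift, scaled 0 neutral to 100 positive control, at about 1.3% or above, every replicate too, limit read from the data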
Target sequence (Q9HCT0 whole entry, looked up): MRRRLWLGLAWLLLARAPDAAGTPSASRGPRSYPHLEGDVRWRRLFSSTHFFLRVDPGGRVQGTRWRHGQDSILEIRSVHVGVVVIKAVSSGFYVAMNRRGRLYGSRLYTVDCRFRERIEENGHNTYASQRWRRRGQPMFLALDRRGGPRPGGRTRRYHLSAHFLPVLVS
* marks the source's active call; other numbers are inactive results; . = no result given.

SMILES | Cneo AK release | PglD inh | Vif inh | PGC1a acetyl inh | rRNA inh HTS | FGF22 binding
COc1ccc(NC(=O)N(C)C[C@H]2Oc3c(NS(=O)(=O)c4ccccc4)cccc3C(=O)N([C@H](C)CO)C[C@H]2C)cc1 | . | . | . | -14 | -2 | .
CC(C)NC(=O)Nc1ccc2c(c1)CC(=O)N([C@@H](C)CO)C[C@@H](C)[C@H](CN(C)S(=O)(=O)c1ccc(Cl)cc1)O2 | 1 | 0 | . | -1 | -2 | 0
C[C@H]1CN([C@@H](C)CO)C(=O)c2cc(C#CCC3CCCC3)cnc2O[C@@H]1CN(C)S(=O)(=O)c1cccs1 | 0 | 5 | . | -5 | 0 | 0
O=C(c1cccnc1)N1C[C@@H]2[C@H](c3ccccc31)[C@H](CO)N2C(=O)Nc1ccccc1 | -2 | 1 | . | 9 | 4 | 0
C[C@@H]1CN([C@@H](C)CO)C(=O)c2cc(NS(=O)(=O)c3ccc(F)cc3)ccc2O[C@@H]1CN(C)C | 2 | -5 | . | 0 | 1 | 1
Cc1ccc(-c2n[nH]c(=S)n2/N=C/c2cccs2)cc1 | 10 | 7 | -6 | -2 | -33* | 0
CN(CC(=O)NCc1ccc(F)cc1)S(=O)(=O)c1ccc(Br)s1 | 2 | 1 | 2 | 20 | -22* | 0
COc1cc(S(=O)(=O)N2CCOCC2)ccc1NC(=O)COC(=O)/C=C/c1cc(OC)c(OC)c(OC)c1 | . | . | -1 | . | -4 | 43*
Cc1nn(C)c(Oc2cccc(C(F)(F)F)c2)c1C=O | . | . | -1 | 4 | 5 | 43*
CCN(C[C@H]1N[C@@](C)(C(=O)OC)[C@H]2C(=O)N(C)C(=O)[C@@H]12)C(C)=O | -2 | 1 | 8 | . | 9 | 43*
CCOC(=O)C1C(=O)C=C(c2cccs2)CC1c1ccccc1 (configuration not stated) | . | . | -6 | . | -28* | 1
O=C(Nc1ccccc1)N1CC(=O)N2[C@H](CO)[C@@H](c3ccc(C#CC4CCCC4)cc3)[C@@H]2C1 | . | . | . | . | -12 | .
COc1ccc(N/N=C(/C(N)=O)C2=NC(C)(C)Cc3ccccc32)cc1 | . | . | -1 | . | -11 | 0
C[C@@H]1CCCCO[C@H](CN(C)Cc2ccncc2)[C@@H](C)CN([C@@H](C)CO)C(=O)c2cc(NC(=O)Nc3ccccc3)ccc2O1 | 81* | 4 | . | -10 | -1 | 0
COc1ccc2c(C#CCCO)c(-c3ccc(S(C)(=O)=O)cc3)sc2c1 | 0 | 3 | -7 | -13 | 3 | 45*
O=C1c2ccccc2NC(c2cccc([N+](=O)[O-])c2)N1CCc1ccccc1 (configuration not stated) | -3 | -5 | 4 | -13 | -20* | 0
O=C(O)C[C@H]1C[C@@H]2c3cc(NC(=O)C4CCC4)ccc3O[C@@H]2[C@H](CO)O1 | 6 | 1 | . | 6 | 8 | 0
C[C@@H]1CN([C@H](C)CO)C(=O)c2cc(NS(=O)(=O)c3ccc(F)cc3)ccc2O[C@H]1CN(C)S(=O)(=O)c1ccccc1 | 1 | 0 | . | 3 | -3 | -1
COc1ccc(S(=O)(=O)N2c3ccc(F)cc3CCC2C)cc1 (configuration not stated) | -7 | 8 | 6 | -120 | -28* | 0
CCN(C[C@H]1N[C@@](Cc2ccccc2)(C(=O)OC)[C@H]2C(=O)N(C)C(=O)[C@@H]12)C(=O)c1ccc(F)cc1 | -4 | -3 | 11 | . | 2 | 43*
C[C@H](CO)N1C[C@H](C)[C@H](CN(C)S(=O)(=O)c2ccc(Cl)cc2)Oc2c(NS(=O)(=O)c3cn(C)cn3)cccc2C1=O | 3 | 2 | . | 9 | 0 | 0
CNC[C@@H]1Oc2c(NS(C)(=O)=O)cccc2C(=O)N(C)C[C@@H]1C | . | . | . | . | -4 | .
CCc1ccc(/C=C\C(=O)N2CCCC2)cc1 | -1 | -3 | 0 | . | -19* | 0
CCC(=O)N(C)C[C@@H]1Oc2cc(C#CC3CCCCC3)ccc2S(=O)(=O)N([C@@H](C)CO)C[C@@H]1C | 6 | 1 | . | -10 | -3 | -1
CCN(CC)c1ccc(C(=C2C=CC(=[N+](CC)CC)C=C2)c2ccc(N(CC)CC)cc2)cc1 | -3 | 5 | -22 | 83* | . | .
SMILES | Cneo AK release | PglD inh | Vif inh | PGC1a acetyl inh | rRNA inh HTS | FGF22 binding
COc1cccc(S(=O)(=O)Nc2ccc3c(c2)[C@H]2C[C@@H](CC(=O)NCc4ccccc4F)O[C@H](CO)[C@H]2O3)c1 | 1 | 4 | . | -3 | 1 | -1
CN(C(=O)C1CCN(S(=O)(=O)c2ccccc2[N+](=O)[O-])CC1)C1CCCCC1 | 0 | 12 | -17 | 9 | -17 | 44*
COc1ccccc1NC(=O)c1c(C)nn(-c2ccccc2)c1Cl | 0 | -2 | 14 | . | -36* | 0
COc1ccc(NC(=O)Nc2ccc3c(c2)C(=O)N([C@H](C)CO)C[C@H](C)[C@H](CN(C)C(=O)NC(C)C)O3)cc1 | 5 | 1 | . | -2 | 1 | 0
O=C(C1CCC1)N1C[C@@H]2N[C@H](C1)C2c1ccc(/C=C/c2ccccc2)cc1 (some centres not stated) | . | . | . | -50 | -57 | .
CCc1c(C)nc2ncnn2c1Nc1ccc(C)cc1 | 1 | 0 | -5 | 15 | 1 | 0
